# Activity calls are given as the source filed them. The rule behind the calls is not given here.
# What was measured:
# Human betaherpesvirus 5 [1] = experiment: Antimicrobial activity against 0.1 uM compound pretreated Human cytomegalovirus AD169 infected in HELF assessed as reduction in viral titer at 4 degC; type: functional, organism-based
# Outline: (§1)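 HCMV AD169 (10^4 PFU) incubated with ODN at 0.1 μM at 4 or 37°C for various times; samples then diluted to bring ODN below an antivirally active level; residual infectivity titrated by plaque assay on HELF. Means ± SD of three independent experiments.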
# Human betaherpesvirus 5 [2] = experiment: Antimicrobial activity against Human cytomegalovirus AD169 infected in HELF assessed as inhibition of viral replication at 0.1 uM measured after 6 days post-infection; type: functional, organism-based
# Human betaherpesvirus 5 [3] = experiment: Antimicrobial activity against Human cytomegalovirus AD169 infected in compound pretreated HELF assessed as inhibition of viral replication measured after 6 days post-infection; type: functional, organism-based; conditions: Human betaherpesvirus 5, AD169, HELF
# Outline: (§2)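 HELF pretreated with ODN 1 h before infection with HCMV AD169 (MOI 1); ODN kept in medium after 2 h adsorption at 37°C. At 6 days p.i., cells plus supernatants sonicated and titrated by plaque assay on HELF; plaques counted microscopically, expressed as PFU/ml (log10) or % of control. IC50/IC90 by linear regression; duplicate wells, three independent experiments, means ± SD.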
# Human betaherpesvirus 5 [4] = experiment: Antimicrobial activity against Human cytomegalovirus AD169 infected in 1 uM compound pretreated HELF assessed as inhibition of viral replication measured after 6 days post-infection; type: functional, organism-based; outline: as §2
# [5] = system: Vesicular stomatitis Indiana virus; experiment: Antimicrobial activity against Vesicular stomatitis Indiana virus infected in compound pretreated HELF assessed as inhibition of viral replication; type: functional, organism-based
# Outline: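 HELFs exposed to ODN (0.1 or 1 μM) for 1 h, then infected with VSV serotype Indiana at MOI 1 (2 h adsorption, 37°C). ODN kept in the medium until 48 h p.i. Cells and supernatants were pooled, sonicated and titrated by plaque assay on HELFs. Data are means ± standard deviations of three independent experiments, duplicate wells.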
# [6] = Cytotoxicity against HELF assessed as cell viability by MTT assay after 6 days at <=10 uM; type: cell-based; conditions: human, 144 h
# Outline: (§3)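 HELF exposed to rising ODN concentrations (up to 10 μM) for 6 days; viable cells measured by MTT. CC50 taken as concentration that cuts viability to 50%.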
# Human alphaherpesvirus 1 [7] = experiment: Antimicrobial activity against Human herpesvirus 1 infected in compound pretreated HELF assessed as inhibition of viral replication at 0.1 uM; type: functional, organism-based
# Outline: (§4)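 HELF pretreated with ODN (0.1 or 1 μM) 1 h before infection with a clinical HSV-1 isolate at MOI 0.1; ODN kept in medium after 2 h adsorption. Harvest at 48 h p.i., sonication, plaque titration on Vero cells. Means ± SD of three independent experiments.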
# Human betaherpesvirus 5 [8] = experiment: Antimicrobial activity against Human cytomegalovirus AD169 infected in 0.1 uM compound pretreated HELF assessed as inhibition of viral replication measured after 6 days post-infection; type: functional, organism-based; outline: as §2
# [9] = Cytotoxicity against HELF assessed as cell viability after 6 days by MTT assay; type: cell-based; conditions: human, HELF cells; outline: as §3
# Human betaherpesvirus 5 [10] = experiment: Antimicrobial activity against 0.1 uM compound pretreated Human cytomegalovirus AD169 infected in HELF assessed as reduction in viral titer 37 degC; type: functional, organism-based; outline: as §1
# unidentified adenovirus = experiment: Antimicrobial activity against unidentified adenovirus infected in compound pretreated HELF assessed as inhibition of viral replication; type: functional, organism-based
# Outline: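 HELF pretreated 1 h with ODN (0.1 or 1 μM), infected with an adenovirus clinical isolate (MOI 1); ODN kept after 2 h adsorption. Harvest at 4 days p.i., sonication, plaque titration on HELF. Means ± SD, three experiments.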
# Human betaherpesvirus 5 [11] = experiment: Antimicrobial activity against Human cytomegalovirus TB40 expressing EGPF tagged UL32 infected in HELF assessed as inhibition of inhibition of viral adsorption at 0.1 uM after 2 hrs by fluorescence microscopy; type: functional, organism-based
# Outline: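 Prechilled HELF on coverslips exposed to ODN (0.1 μM) or heparin (30 μg/ml) 1 h at 4°C, then infected with HCMV TB40 UL32-EGFP (MOI 20) 2 h at 4°C to permit attachment only. Washed in ice-cold PBS, fixed in 4% formaldehyde, propidium iodide counterstain; green virions imaged by confocal fluorescence microscopy. Done twice.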
# Human alphaherpesvirus 1 [12] = experiment: Antimicrobial activity against Human herpesvirus 1 infected in compound pretreated HELF assessed as inhibition of viral replication at 1 uM; type: functional, organism-based; outline: as §4
# Human betaherpesvirus 5 [13] = experiment: Antimicrobial activity against Human cytomegalovirus AD169 infected in HELF assessed as inhibition of viral replication at 1 uM measured after 6 days post-infection; type: functional, organism-based
structure (smiles),measurement,setting,value
Cc1cn([C@H]2C[C@H](OP(O)(O)=S)[C@@H](COP(O)(=S)O[C@H]3C[C@H](n4cc(C)c(=O)[nH]c4=O)O[C@@H]3COP(O)(=S)O[C@H]3[C@@H](O)[C@H](n4cnc5c(=O)[nH]c(N)nc54)O[C@@H]3COP(O)(=S)O[C@H]3[C@@H](O)[C@H](n4ccc(N)nc4=O)O[C@@H]3COP(O)(=S)O[C@H]3C[C@H](n4cc(C)c(=O)[nH]c4=O)O[C@@H]3COP(O)(=S)O[C@H]3[C@@H](O)[C@H](n4cnc5c(=O)[nH]c(N)nc54)O[C@@H]3COP(O)(=S)O[C@H]3C[C@H](n4cc(C)c(=O)[nH]c4=O)O[C@@H]3COP(O)(=S)O[C@H]3C[C@H](n4cc(C)c(=O)[nH]c4=O)O[C@@H]3COP(O)(=S)O[C@H]3C[C@H](n4cc(C)c(=O)[nH]c4=O)O[C@@H]3COP(O)(=S)O[C@H]3C[C@H](n4cc(C)c(=O)[nH]c4=O)O[C@@H]3COP(O)(=S)O[C@H]3[C@@H](O)[C@H](n4cnc5c(=O)[nH]c(N)nc54)O[C@@H]3COP(O)(=S)O[C@H]3[C@@H](O)[C@H](n4ccc(N)nc4=O)O[C@@H]3COP(O)(=S)O[C@H]3C[C@H](n4cc(C)c(=O)[nH]c4=O)O[C@@H]3COP(O)(=S)O[C@H]3[C@@H](O)[C@H](n4cnc5c(=O)[nH]c(N)nc54)O[C@@H]3COP(O)(=S)O[C@H]3C[C@H](n4cc(C)c(=O)[nH]c4=O)O[C@@H]3COP(O)(=S)O[C@H]3C[C@H](n4cc(C)c(=O)[nH]c4=O)O[C@@H]3COP(O)(=S)O[C@H]3[C@@H](O)[C@H](n4cnc5c(=O)[nH]c(N)nc54)O[C@@H]3COP(O)(=S)O[C@H]3[C@@H](O)[C@H](n4ccc(N)nc4=O)O[C@@H]3COP(O)(=S)O[C@H]3C[C@H](n4cc(C)c(=O)[nH]c4=O)O[C@@H]3COP(O)(=S)O[C@H]3[C@@H](O)[C@H](n4cnc5c(=O)[nH]c(N)nc54)O[C@@H]3COP(O)(=S)O[C@H]3[C@@H](O)[C@H](n4ccc(N)nc4=O)O[C@@H]3COP(O)(=S)O[C@H]3C[C@H](n4cc(C)c(=O)[nH]c4=O)O[C@@H]3CO)O2)c(=O)[nH]c1=O (stereo not given in full),inhibition,Human betaherpesvirus 5 [1],inactive
same,inhibition,Human betaherpesvirus 5 [2],inactive
same,IC50,Human betaherpesvirus 5 [3],0.2 µM
same,IC90,Human betaherpesvirus 5 [3],4 µM
same,inhibition,Human betaherpesvirus 5 [4],Active
same,inhibition,[5],inactive
same,Activity,[6],Non-toxic
same,inhibition,Human alphaherpesvirus 1 [7],inactive
same,inhibition,Human betaherpesvirus 5 [8],Active
same,CC50 at 144 h,[9],> 10 µM
same,inhibition,Human betaherpesvirus 5 [10],inactive
same,inhibition,unidentified adenovirus,inactive
same,inhibition,Human betaherpesvirus 5 [11],inactive
same,inhibition,Human alphaherpesvirus 1 [12],inactive
same,inhibition,Human betaherpesvirus 5 [13],inactive

# Reference: ChEMBL document CHEMBL1255259, “Phosphorothioate-modified oligodeoxynucleotides inhibit human cytomegalovirus replication by blocking virus entry” (Antimicrob Agents Chemother, 2008)
